Source: ChEMBL document CHEMBL1125330, “N-substituted pyrazino[2,3-c][1,2,6]thiadiazine 2,2-dioxides. A new class of diuretics” (J Med Chem, 1992)

How the values were obtained:
Rattus norvegicus [1] = assay: Mean urinary output in rats when compound administered at 20 mg/kg po and vehicle dosed at 74.26 umol/kg; format: ADME, organism-based, Urine; design: dose 20 mg/kg, route oral; settings: in vivo
Outline: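 Water-loaded male Sprague-Dawley rats (HC/CFY, 175-200 g) fasted and without water for 18 h. Oral gavage of 2.5-160 mg/kg in 1% CMC with 0.1% Tween 80, then distilled water 2.5 mL/100 g po. Urine collected 6 h in metabolic cages, mean output in mL/6 h/kg bw. Unpaired Student t-test against vehicle; dose-response by linear regression.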

Rattus norvegicus [2] = species on record: Rattus norvegicus; assay: Mean sodium excretion in rats (Control/Drug treatment value); value 0.35/2.88; format: ADME, organism-based; settings: in vivo
Rattus norvegicus [3] = assay: Mean potassium excretion in rats when compound administered at 10 mg/kg po and vehicle dosed at 37.13 umol/kg; format: ADME, organism-based; design: dose 10 mg/kg, route oral; settings: in vivo
Outline: (§1)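 Male Sprague-Dawley rats (HC/CFY, 175-200 g), no food or water for 18 h before and during the test. Single gavage dose (2.5-160 mg/kg; vehicle 1% carboxymethyl cellulose/0.1% Tween 80, 0.5 mL/100 g bw), then distilled water 2.5 mL/100 g bw po. Individual metabolic cages, 6 h urine. K+ by flame photometry, Cl- colorimetric, as mequiv/6 h/kg bw; unpaired Student t-test vs control.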

Rattus norvegicus [4] = assay: Volume of urine 2 hr after the compound was administered 100 mg/kg po in rat; format: ADME, organism-based; design: dose 100 mg/kg, route oral; settings: in vivo
Outline: (§2)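 Onset/duration protocol: male Sprague-Dawley rats (HC/CFY, 175-200 g), food and water withdrawn for 18 h before and during the test. Single gavage dose in 1% carboxymethyl cellulose/0.1% Tween 80 (0.5 mL/100 g bw), then distilled water load (2.5 mL/100 g bw po). Two rats per metabolic cage, six pairs per group. Urine collected at 0-1, 1-2, 2-3, 3-4 and 4-6 h; Na+ by flame photometry. Vehicle controls; nonpaired Student t-test.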

Rattus norvegicus [5] = species on record: Rattus norvegicus; assay: Mean urinary output in rats (Control/Drug treatment value); value 24.2/47.6; format: ADME, organism-based, Urine; settings: in vivo
Outline: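 Water-loaded male Sprague-Dawley rats (HC/CFY, 175-200 g), eight per group, deprived of food and water 18 h. Single oral gavage of 20-25 mg/kg (some 10 mg/kg) in 1% CMC/0.1% Tween 80, then distilled water 2.5 mL/100 g bw po. Cumulative urine over 6 h in metabolic cages; mean mL/6 h/kg bw vs vehicle group.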

Rattus norvegicus [6] = assay: Urinary sodium 2 hr after the compound was administered 100 mg/kg po in rat; format: ADME, organism-based, Urine; design: dose 100 mg/kg, route oral; settings: in vivo
Outline: (§3)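 Onset and duration study in fasted, water-loaded male Sprague-Dawley rats housed two per metabolic cage, six pairs per group. Single oral dose given, then water 2.5 mL/100 g po. Urine volume and sodium (flame photometry) measured over 0-1, 1-2, 2-3, 3-4 and 4-6 h intervals. Mean values compared with vehicle by Student t-test.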

Rattus norvegicus [7] = assay: Mean Chlorine excretion in rats when compound administered at 2.5 mg/kg po and vehicle dosed at 9.28 umol/kg; format: ADME, organism-based; design: dose 2.5 mg/kg, route oral; settings: in vivo; outline: as §1
Rattus norvegicus [8] = assay: Dose required to produce an excretion of 2 mequiv of Na+/kg bw/6h vs control groups; format: functional
Outline: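 Male Sprague-Dawley rats (HC/CFY, 175-200 g), fasted and water-deprived 18 h before and during the test. Compound dosed by gavage in 1% carboxymethyl cellulose/0.1% Tween 80, then water load 2.5 mL/100 g bw po. Urine collected 6 h in metabolic cages; Na+ by flame photometry. Effective doses vs vehicle controls derived by linear regression of dose-response data.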

Rattus norvegicus [9] = assay: Mean Chlorine excretion in rats when compound administered at 0 mg/kg po and vehicle dosed at 0 umol/kg; format: ADME, organism-based; design: dose 0 mg/kg, route oral; settings: in vivo
Rattus norvegicus [10] = assay: Mean sodium excretion in rats when compound administered at 160 mg/kg po and vehicle dosed at 594.07 umol/kg; format: ADME, organism-based; design: dose 160 mg/kg, route oral; settings: in vivo
Outline: (§4)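 Male Sprague-Dawley rats (HC/CFY, 175-200 g) fasted and water-deprived 18 h before and during the test. Dosed by gavage at 2.5-160 mg/kg in 1% carboxymethyl cellulose/0.1% Tween 80, 0.5 mL/100 g bw. Immediately hydrated with water (2.5 mL/100 g bw, po). Urine collected 6 h in metabolic cages; Na+ and K+ by flame photometry; mean mequiv/6 h/kg bw; nonpaired Student t-test.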

Rattus norvegicus [11] = assay: Mean potassium excretion in rats when compound administered at 160 mg/kg po and vehicle dosed at 594.07 umol/kg; format: ADME, organism-based; design: dose 160 mg/kg, route oral; settings: in vivo; outline: as §1
Rattus norvegicus [12] = assay: Mean sodium excretion in rats when compound administered at 40 mg/kg po and vehicle dosed at 148.52 umol/kg; format: ADME, organism-based; design: dose 40 mg/kg, route oral; settings: in vivo; outline: as §4
Rattus norvegicus [13] = assay: Mean potassium excretion in rats when compound administered at 5 mg/kg po and vehicle dosed at 18.56 umol/kg; format: ADME, organism-based; design: dose 5 mg/kg, route oral; settings: in vivo; outline: as §4
Rattus norvegicus [14] = assay: Volume of urine 4 hr after the compound was administered 100 mg/kg po in rat; format: ADME, organism-based; design: dose 100 mg/kg, route oral; settings: in vivo; outline: as §2
Rattus norvegicus [15] = assay: Mean sodium excretion in rats when compound administered at 20 mg/kg po and vehicle dosed at 74.26 umol/kg; format: ADME, organism-based; design: dose 20 mg/kg, route oral; settings: in vivo; outline: as §4
Rattus norvegicus [16] = assay: Mean Chlorine excretion in rats when compound administered at 5 mg/kg po and vehicle dosed at 18.56 umol/kg; format: ADME, organism-based; design: dose 5 mg/kg, route oral; settings: in vivo; outline: as §1
Rattus norvegicus [17] = assay: Volume of urine 3h after the compound was administered 100 mg/kg po in rat; format: ADME, organism-based; design: dose 100 mg/kg, route oral; settings: in vivo; outline: as §2
Rattus norvegicus [18] = assay: Urinary sodium 3h after the compound was administered 100 mg/kg po in rat; format: ADME, organism-based, Urine; design: dose 100 mg/kg, route oral; settings: in vivo; outline: as §3
Rattus norvegicus [19] = assay: Mean sodium excretion in rats when compound administered at 5 mg/kg po and vehicle dosed at 18.56 umol/kg; format: ADME, organism-based; design: dose 5 mg/kg, route oral; settings: in vivo; outline: as §4

CCc1nc2c(nc1C)C(N)=NS(=O)(=O)N2CC
V (Rattus norvegicus [1]): 42.25 ml 6hr-1 (kg of body weight)-1
Na (Rattus norvegicus [2]): 8.2
K (Rattus norvegicus [3]): 0.72 m equiv 6hr-1 kg-1 (body weight)-1
Urine volume (Rattus norvegicus [4]): 8.7 mL
V (Rattus norvegicus [5]): 2
Urinary Na+ (Rattus norvegicus [6]): 0.67 m equiv
Cl- (Rattus norvegicus [7]): 1.21 m equiv 6hr-1 kg-1 (body weight)-1
ED2 (Rattus norvegicus [8]): 14.62 mg/kg
Cl- (Rattus norvegicus [9]): 1.02 m equiv 6hr-1 kg-1 (body weight)-1
Na (Rattus norvegicus [10]): 6.14 m equiv 6hr-1 kg-1 (body weight)-1
K (Rattus norvegicus [11]): 2.35 m equiv 6hr-1 kg-1 (body weight)-1
Na (Rattus norvegicus [12]): 3.63 m equiv 6hr-1 kg-1 (body weight)-1
K (Rattus norvegicus [13]): 0.52 m equiv 6hr-1 kg-1 (body weight)-1
Urine volume (Rattus norvegicus [14]): 2.71 mL
Na (Rattus norvegicus [15]): 1.7 m equiv 6hr-1 kg-1 (body weight)-1
Cl- (Rattus norvegicus [16]): 1.83 m equiv 6hr-1 kg-1 (body weight)-1
Urine volume (Rattus norvegicus [17]): 5.52 mL
Urinary Na+ (Rattus norvegicus [18]): 0.56 m equiv
Na (Rattus norvegicus [19]): 0.8 m equiv 6hr-1 kg-1 (body weight)-1
